Experimental findings from ChEMBL document CHEMBL2424622, “Development of amino-pyrimidine inhibitors of c-Jun N-terminal kinase (JNK): kinase profiling guided optimization of a 1,2,3-benzotriazole lead” (Bioorg Med Chem Lett, 2013) are described below.

One experiment deals with LIM domain kinase 2 (Homo sapiens, UniProt P53671). Nature of the experiment: Competitive binding affinity to LIMK2 (unknown origin) at 10 uM in presence of ATP relative to control. A digest of the protocol:
(§1)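 In vitro ATP-site competition binding assay, part of profiling against a diverse panel of 128 kinases. Each compound was tested at a single concentration of 10 µM. Kinome selectivity was summarized as S15 selectivity scores.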

For experiment [1], the system named is Mast/stem cell growth factor receptor Kit (Homo sapiens), P10721 [V559D,V654A]. In words: Competitive binding affinity to KIT V559D/V654A double mutant (unknown origin) at 10 uM in presence of ATP relative to control. The method, boiled down:
as §1

Experiment [2] deals with T1, cGMP-dependent protein kinase 1 (Homo sapiens) (UniProt Q13976).
T1 sequence (whole entry): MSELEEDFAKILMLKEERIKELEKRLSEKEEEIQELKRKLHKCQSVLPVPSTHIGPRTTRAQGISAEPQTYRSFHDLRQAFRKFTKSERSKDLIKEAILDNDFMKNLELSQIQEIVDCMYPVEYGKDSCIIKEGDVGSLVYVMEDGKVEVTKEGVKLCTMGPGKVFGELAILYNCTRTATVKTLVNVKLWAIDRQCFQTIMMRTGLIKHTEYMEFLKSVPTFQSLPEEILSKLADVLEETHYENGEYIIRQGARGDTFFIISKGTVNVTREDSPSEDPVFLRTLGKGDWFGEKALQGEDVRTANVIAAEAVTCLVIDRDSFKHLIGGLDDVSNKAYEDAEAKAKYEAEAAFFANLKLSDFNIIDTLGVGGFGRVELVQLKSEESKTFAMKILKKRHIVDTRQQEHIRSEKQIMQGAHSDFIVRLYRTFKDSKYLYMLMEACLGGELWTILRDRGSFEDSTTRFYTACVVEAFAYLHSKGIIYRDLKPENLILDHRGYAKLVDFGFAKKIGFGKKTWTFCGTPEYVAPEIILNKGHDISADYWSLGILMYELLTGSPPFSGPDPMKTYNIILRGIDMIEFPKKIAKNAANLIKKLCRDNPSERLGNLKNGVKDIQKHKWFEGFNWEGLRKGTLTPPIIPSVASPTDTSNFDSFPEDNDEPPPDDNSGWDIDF
Nature of the experiment: Competitive binding affinity to PRKG1 (unknown origin) at 10 uM in presence of ATP relative to control.

Experiment [3] has as its system Epidermal growth factor receptor (Homo sapiens), P00533 [G719C]. Nature of the experiment: Competitive binding affinity to EGFR G719C mutant (unknown origin) at 10 uM in presence of ATP relative to control. A digest of the protocol:
as §1

Experiment [4] deals with Serine/threonine-protein kinase MRCK gamma (Homo sapiens) (UniProt Q6DT37). Nature of the experiment: Competitive binding affinity to DMPK2 (unknown origin) at 10 uM in presence of ATP relative to control.
In experiment [5] the target is T2, Serine/threonine-protein kinase BRSK1 (Homo sapiens) (UniProt Q8TDC3).
T2 sequence (whole entry): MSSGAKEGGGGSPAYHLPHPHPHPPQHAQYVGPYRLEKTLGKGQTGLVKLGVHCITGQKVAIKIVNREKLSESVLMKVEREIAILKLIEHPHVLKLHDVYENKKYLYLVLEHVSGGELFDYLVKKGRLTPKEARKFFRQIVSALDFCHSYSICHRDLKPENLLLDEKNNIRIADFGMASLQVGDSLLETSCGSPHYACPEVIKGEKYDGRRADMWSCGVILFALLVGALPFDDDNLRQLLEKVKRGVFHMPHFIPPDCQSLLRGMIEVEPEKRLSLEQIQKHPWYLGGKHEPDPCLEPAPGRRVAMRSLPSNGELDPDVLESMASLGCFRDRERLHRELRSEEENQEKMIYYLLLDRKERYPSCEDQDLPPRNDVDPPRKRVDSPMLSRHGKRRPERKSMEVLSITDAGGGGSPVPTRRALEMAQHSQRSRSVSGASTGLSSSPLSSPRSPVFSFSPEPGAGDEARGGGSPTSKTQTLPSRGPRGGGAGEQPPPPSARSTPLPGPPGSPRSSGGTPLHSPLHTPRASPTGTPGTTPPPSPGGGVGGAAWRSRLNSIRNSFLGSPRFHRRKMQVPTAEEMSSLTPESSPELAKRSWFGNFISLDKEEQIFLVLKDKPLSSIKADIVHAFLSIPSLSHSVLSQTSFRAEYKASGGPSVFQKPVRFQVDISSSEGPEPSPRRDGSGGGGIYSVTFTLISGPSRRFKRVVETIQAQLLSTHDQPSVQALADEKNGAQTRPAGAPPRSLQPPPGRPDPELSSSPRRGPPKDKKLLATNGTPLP
Nature of the experiment: Competitive binding affinity to BRSK1 (unknown origin) at 10 uM in presence of ATP relative to control.

Experiment [6] addresses Interferon-induced, double-stranded RNA-activated protein kinase (Homo sapiens, UniProt P19525). Nature of the experiment: Competitive binding affinity to PRKR (unknown origin) at 10 uM in presence of ATP relative to control.
Experiment [7] concerns the target Dual specificity mitogen-activated protein kinase kinase 1 (Homo sapiens) (UniProt Q02750). In words: Competitive binding affinity to MEK1 (unknown origin) at 10 uM in presence of ATP relative to control.

Sequence of Dual specificity mitogen-activated protein kinase kinase 1 (Homo sapiens) (Q02750 whole entry): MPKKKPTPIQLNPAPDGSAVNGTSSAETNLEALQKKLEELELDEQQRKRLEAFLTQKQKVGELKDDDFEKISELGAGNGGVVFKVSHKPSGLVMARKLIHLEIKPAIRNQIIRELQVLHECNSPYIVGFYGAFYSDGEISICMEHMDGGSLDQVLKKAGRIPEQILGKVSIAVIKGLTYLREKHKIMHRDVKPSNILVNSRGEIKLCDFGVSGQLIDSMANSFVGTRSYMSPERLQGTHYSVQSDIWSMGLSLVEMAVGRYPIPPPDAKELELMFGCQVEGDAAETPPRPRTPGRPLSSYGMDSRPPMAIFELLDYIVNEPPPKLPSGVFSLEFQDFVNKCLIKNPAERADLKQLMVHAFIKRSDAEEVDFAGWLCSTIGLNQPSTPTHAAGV
Sequence of Serine/threonine-protein kinase MRCK gamma (Homo sapiens) (Q6DT37 whole entry): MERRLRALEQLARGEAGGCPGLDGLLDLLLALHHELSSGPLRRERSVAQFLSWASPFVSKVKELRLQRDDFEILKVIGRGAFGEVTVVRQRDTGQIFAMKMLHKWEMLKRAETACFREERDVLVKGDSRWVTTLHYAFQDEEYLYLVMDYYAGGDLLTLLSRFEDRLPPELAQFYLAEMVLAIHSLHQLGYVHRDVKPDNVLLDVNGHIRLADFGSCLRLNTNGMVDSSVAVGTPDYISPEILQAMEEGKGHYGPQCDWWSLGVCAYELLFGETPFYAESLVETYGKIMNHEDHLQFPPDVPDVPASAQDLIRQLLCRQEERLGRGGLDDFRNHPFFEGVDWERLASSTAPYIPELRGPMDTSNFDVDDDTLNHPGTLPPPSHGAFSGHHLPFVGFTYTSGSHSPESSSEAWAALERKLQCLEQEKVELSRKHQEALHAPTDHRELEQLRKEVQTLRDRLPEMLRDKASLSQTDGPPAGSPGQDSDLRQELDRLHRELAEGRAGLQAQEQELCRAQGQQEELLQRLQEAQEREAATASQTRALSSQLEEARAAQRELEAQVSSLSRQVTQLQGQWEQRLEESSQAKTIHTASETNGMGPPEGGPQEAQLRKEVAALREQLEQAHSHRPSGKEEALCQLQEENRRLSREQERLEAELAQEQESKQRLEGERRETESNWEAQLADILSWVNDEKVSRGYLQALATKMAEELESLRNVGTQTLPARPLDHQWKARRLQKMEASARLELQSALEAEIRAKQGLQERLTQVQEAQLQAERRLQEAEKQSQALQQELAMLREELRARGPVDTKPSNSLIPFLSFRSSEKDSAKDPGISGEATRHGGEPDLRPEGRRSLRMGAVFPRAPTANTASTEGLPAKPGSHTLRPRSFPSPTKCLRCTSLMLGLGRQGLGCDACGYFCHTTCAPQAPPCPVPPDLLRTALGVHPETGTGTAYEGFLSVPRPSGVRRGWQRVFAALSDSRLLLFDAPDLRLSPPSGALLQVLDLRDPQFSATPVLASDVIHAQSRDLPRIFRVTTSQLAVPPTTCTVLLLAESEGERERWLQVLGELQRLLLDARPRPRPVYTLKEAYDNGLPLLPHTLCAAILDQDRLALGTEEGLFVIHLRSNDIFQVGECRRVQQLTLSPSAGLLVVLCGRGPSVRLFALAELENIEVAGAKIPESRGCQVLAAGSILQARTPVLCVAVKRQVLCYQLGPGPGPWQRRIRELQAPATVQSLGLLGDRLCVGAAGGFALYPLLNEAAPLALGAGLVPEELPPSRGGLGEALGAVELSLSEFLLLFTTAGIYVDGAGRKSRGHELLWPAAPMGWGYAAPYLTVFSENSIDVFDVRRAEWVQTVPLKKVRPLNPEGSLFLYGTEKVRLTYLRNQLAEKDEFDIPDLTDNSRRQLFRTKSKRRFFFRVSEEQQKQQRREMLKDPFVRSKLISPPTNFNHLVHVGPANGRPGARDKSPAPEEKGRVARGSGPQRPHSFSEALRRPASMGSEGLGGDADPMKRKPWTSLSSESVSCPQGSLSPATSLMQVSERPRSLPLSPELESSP
Sequence of LIM domain kinase 2 (P53671 whole entry, looked up, the tested form may be a part): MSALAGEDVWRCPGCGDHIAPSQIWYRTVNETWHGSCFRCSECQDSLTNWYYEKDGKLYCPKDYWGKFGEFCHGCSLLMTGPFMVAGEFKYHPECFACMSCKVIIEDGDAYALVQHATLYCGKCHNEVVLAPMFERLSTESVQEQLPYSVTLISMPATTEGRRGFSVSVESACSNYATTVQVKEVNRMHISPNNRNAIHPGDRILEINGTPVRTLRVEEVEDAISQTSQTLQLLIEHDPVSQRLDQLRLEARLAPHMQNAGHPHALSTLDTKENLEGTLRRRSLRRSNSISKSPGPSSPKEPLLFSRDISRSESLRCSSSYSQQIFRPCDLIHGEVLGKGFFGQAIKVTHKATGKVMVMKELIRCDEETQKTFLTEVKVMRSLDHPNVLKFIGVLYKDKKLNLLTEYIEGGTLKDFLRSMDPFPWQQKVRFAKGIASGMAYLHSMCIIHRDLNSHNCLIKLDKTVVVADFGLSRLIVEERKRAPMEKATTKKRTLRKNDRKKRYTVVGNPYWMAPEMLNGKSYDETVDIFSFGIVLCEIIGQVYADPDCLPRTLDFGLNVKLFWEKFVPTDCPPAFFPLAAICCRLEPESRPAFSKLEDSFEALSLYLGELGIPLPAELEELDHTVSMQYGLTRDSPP
Sequence of Epidermal growth factor receptor (Homo sapiens), P00533 [G719C] (P00533 whole entry G719C): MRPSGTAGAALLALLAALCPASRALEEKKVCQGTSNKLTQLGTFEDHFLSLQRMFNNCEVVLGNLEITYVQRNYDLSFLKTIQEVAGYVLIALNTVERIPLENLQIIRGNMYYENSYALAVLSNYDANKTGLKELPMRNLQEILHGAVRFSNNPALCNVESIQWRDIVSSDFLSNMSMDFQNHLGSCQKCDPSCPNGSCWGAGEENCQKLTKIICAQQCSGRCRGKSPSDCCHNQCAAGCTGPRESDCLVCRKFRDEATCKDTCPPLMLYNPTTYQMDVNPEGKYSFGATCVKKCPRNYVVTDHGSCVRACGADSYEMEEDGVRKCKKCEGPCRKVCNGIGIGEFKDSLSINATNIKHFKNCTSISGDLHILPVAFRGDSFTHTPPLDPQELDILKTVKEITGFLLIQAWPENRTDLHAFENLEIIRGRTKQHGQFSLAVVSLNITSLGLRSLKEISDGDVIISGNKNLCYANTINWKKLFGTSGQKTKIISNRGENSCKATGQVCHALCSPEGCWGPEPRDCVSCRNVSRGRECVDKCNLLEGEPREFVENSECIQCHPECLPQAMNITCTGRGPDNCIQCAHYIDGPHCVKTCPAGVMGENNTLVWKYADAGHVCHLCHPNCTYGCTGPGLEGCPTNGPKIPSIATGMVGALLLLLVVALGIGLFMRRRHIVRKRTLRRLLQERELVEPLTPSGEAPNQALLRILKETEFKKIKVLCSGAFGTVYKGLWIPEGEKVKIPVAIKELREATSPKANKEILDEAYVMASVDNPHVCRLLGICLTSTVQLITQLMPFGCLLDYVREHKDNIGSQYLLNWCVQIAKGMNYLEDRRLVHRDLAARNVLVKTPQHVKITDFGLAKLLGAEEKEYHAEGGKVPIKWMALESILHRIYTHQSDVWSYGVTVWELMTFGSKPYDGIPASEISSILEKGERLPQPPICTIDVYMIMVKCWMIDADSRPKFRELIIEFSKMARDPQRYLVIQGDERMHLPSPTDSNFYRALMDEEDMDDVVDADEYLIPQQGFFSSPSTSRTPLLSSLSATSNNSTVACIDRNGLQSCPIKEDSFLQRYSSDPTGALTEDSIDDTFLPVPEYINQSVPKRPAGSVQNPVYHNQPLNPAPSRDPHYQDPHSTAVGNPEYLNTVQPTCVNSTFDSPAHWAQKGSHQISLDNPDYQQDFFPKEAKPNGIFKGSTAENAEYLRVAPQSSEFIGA
Sequence of Interferon-induced, double-stranded RNA-activated protein kinase (P19525 whole entry): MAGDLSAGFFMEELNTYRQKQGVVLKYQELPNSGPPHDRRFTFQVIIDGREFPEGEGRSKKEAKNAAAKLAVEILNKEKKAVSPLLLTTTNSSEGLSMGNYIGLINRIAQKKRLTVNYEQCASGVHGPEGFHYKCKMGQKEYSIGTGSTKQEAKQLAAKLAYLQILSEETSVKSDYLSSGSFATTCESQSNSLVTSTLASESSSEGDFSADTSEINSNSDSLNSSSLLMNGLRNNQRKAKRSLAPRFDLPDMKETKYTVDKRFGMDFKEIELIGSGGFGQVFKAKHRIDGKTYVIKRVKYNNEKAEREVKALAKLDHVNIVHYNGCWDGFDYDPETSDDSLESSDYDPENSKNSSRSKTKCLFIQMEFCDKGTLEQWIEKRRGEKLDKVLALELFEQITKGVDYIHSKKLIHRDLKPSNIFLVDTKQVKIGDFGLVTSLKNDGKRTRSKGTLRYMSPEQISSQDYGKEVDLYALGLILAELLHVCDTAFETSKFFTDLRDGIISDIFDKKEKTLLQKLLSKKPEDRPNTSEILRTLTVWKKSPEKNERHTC

The term inhibition denotes how much of the control response was suppressed. Consider `O[C@H]1CC[C@H](Nc2nccc(-c3n[nH]c4ccccc34)n2)CC1`, for which the inhibition at LIM domain kinase 2 was 100%; in experiment [1] it was 82%; in experiment [2] it was less than 50%; in experiment [3], less than 50%.

Consider `O[C@H]1CC[C@H](Nc2nccc(-n3ccc4ccccc43)n2)CC1`, for which the inhibition at LIM domain kinase 2 is 81%; in experiment [1] it was 64%; in experiment [4], less than 50%; in experiment [5] it was less than 50%; in experiment [2] it was less than 50%; in experiment [6] it was 95%. Further, the inhibition in experiment [3] and in experiment [7] was less than 50% each time.

Take `O[C@H]1CC[C@H](Nc2nccc(-n3ncc4ccccc43)n2)CC1`: the inhibition is 76% at LIM domain kinase 2; 87% in experiment [1]; less than 50% in experiment [4]; less than 50% in experiment [5]; less than 50% in experiment [2]; 100% in experiment [6]. In addition, the inhibition in experiment [3] and in experiment [7] was less than 50% in each case.

For `O[C@H]1CC[C@H](Nc2nccc(-n3nnc4ccccc43)n2)CC1`, the inhibition on LIM domain kinase 2 is 78%; in experiment [1] it was 67%; in experiment [4] it was less than 50%; in experiment [5] it was less than 50%; in experiment [2] it was less than 50%; in experiment [6] it was 100%. Besides, the inhibition in experiment [3] and in experiment [7] was less than 50% in each case.

For `CS(=O)(=O)CCCOc1cccc2c1ccn2-c1ccnc(N[C@H]2CC[C@H](C(=O)N3CCC(O)CC3)CC2)n1`, at LIM domain kinase 2, the inhibition was more than 85%.
